ChEMBL document CHEMBL1137507, “Discovery, synthesis, and structure-activity studies of tetrazole based growth hormone secretagogues” (Bioorg Med Chem Lett, 2007)
pEC50, pKi: −log10 of the molar value.

Key:
[1] = biological target: T1, Growth hormone secretagogue receptor type 1 (Homo sapiens, UniProt Q92847); test: Displacement of [125I]ghrelin from human GHSR1a after 1 hr
Procedure, shortened: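 Membranes (0.5 ug) from RAGE-based GHSR1a-expressing cells incubated 1 h with 0.02 nM [125I]ghrelin in 25 mM Hepes pH 7.2, 10 mM MgCl2, 2 mM EGTA, 0.1% BSA across a 12-point compound dose range; filtration over polyethylenimine-coated GFB plates, scintillation counting; four-parameter logistic fit, Ki via Cheng-Prusoff; typically tested on three separate occasions.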

[2] = biological target: T1, Growth hormone secretagogue receptor type 1; test: Agonist activity at human GHS receptor expressed in H4 glioma cells assessed as intracellular calcium concentration by FLIPR assay; type: functional, cell-based
[3] = Oral bioavailability in dog; type: ADME, organism-based, Canis lupus familiaris; conditions: in vivo
[4] = biological target: Growth hormone secretagogue receptor type 1 (Rattus norvegicus) (UniProt O08725); test: Agonist activity at GHS receptor in intravenously dosed anesthetized Wistar rat after 15 mins; type: functional, organism-based
[5] = Oral bioavailability in rat; type: ADME, organism-based; conditions: in vivo
Canis familiaris = test: Effect on GH level in Beagle dog at 10 mg/kg, po; type: functional, Canis lupus familiaris
Procedure, shortened: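 Beagle dogs dosed orally at 10 mg/kg alongside vehicle controls; plasma GH followed to 120 min post-dose, read-out as mean peak GH level in ng/mL.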

Growth hormone secretagogue receptor type 1 (Rattus norvegicus), sequence (O08725 whole entry): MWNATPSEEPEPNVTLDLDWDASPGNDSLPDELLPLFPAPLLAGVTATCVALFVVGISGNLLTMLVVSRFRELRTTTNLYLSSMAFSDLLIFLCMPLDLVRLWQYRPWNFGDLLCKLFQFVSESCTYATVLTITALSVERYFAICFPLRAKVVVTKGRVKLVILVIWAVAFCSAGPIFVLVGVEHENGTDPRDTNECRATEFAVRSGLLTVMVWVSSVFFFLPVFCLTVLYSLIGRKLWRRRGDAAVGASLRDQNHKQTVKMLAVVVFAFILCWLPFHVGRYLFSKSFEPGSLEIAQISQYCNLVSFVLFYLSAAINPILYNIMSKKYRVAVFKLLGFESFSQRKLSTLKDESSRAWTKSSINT
T1 sequence (Q92847 whole entry): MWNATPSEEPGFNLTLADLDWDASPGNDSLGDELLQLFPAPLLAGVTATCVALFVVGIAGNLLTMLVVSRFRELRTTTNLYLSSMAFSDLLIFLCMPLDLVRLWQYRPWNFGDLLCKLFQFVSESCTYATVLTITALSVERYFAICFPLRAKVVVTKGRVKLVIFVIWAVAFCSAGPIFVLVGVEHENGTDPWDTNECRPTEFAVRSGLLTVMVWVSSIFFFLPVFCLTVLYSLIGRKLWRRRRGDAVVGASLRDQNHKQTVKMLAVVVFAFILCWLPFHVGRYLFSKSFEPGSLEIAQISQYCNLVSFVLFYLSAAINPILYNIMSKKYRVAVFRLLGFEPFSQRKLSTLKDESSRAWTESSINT

Row | SMILES | pKi [1] | pEC50 [2] | bioavailability [3] [%] | ED50 [4] [µmol/kg] | bioavailability [5] [%] | Activity (Canis familiaris) [ng/mL]
1 | CC(C)(N)C(=O)N[C@H](COCc1ccccc1)c1nnn(CC2Cc3ccccc3N2S(C)(=O)=O)n1 (some centres not stated) | < 5.30 | 6.26 |  |  |  | 
2 | CCCCNC(=O)CCCn1nnnc1[C@@H](COCc1ccccc1)NC(=O)C(C)(C)N | 5.75 | 7.52 |  |  |  | 
3 | CC(C)(N)C(=O)N[C@H](COCc1ccccc1)c1nnn(Cc2ccccc2)n1 | 5.32 | 5.95 |  |  |  | 
4 | COC(=O)C(c1ccccc1)n1nnnc1[C@@H](COCc1ccccc1)NC(=O)C(C)(C)N (some centres not stated) | 6.33 | 7.70 |  |  |  | 
5 | CC(C)(N)C(=O)N[C@H](COCc1ccccc1)c1nnnn1CCC(=O)NCCc1ccccc1 | 6.11 | 7.57 |  |  |  | 
6 | CC(C)(N)C(=O)N[C@H](COCc1ccccc1)c1nnnn1CCCc1ccccc1 | 6.70 | 7.77 |  |  |  | 
7 | CC(C)(N)C(=O)N[C@H](COCc1ccccc1)c1nnnn1CCCCCNS(C)(=O)=O | < 5.30 | 7.12 |  |  |  | 
8 | CC(C)(N)C(=O)N[C@H](COCc1ccccc1)c1nnn(Cc2cccc(NS(C)(=O)=O)c2)n1 | < 5.30 | 6.06 |  |  |  | 
9 | CC(C)(N)C(=O)N[C@H](COCc1ccccc1)c1nnn(Cc2ccccc2NS(C)(=O)=O)n1 | < 5.30 | 6.37 |  |  |  | 
10 | COC(=O)CCn1nnnc1[C@@H](Cc1c[nH]c2ccccc12)NC(=O)C(C)(C)N | < 5.30 | 6.70 |  |  |  | 
11 | CCCCNC(=O)CCn1nnnc1[C@@H](CCc1ccccc1)NC(=O)C(C)(C)N | 5.86 | 7.31 |  |  |  | 
12 | CC(C)(N)C(=O)N[C@H](COCc1ccccc1)c1nnnn1Cc1ccccc1NS(C)(=O)=O | 5.35 | 6.41 |  |  |  | 
13 | COC(=O)C(c1ccccc1)n1nnc([C@@H](COCc2ccccc2)NC(=O)C(C)(C)N)n1 (some centres not stated) | < 5.30 | 5.50 |  |  |  | 
14 | CCCCNC(=O)CCn1nnnc1[C@@H](COCc1ccccc1)NC(=O)C(C)(C)N | 5.66 | 7.38 |  |  |  | 
15 | CC(C)(N)C(=O)N[C@H](COCc1ccccc1)c1nnnn1Cc1cccc(NS(C)(=O)=O)c1 | < 5.30 | 6.94 |  |  |  | 
16 | CC(C)(N)C(=O)N[C@H](COCc1ccccc1)c1nnn(C/C=C/c2ccccc2)n1 | < 5.30 | 6.29 |  |  |  | 
17 | CC(C)(N)C(=O)N[C@H](COCc1ccccc1)c1nnnn1CC1CN(S(C)(=O)=O)c2ccccc21 (some centres not stated) | 5.80 | 6.83 |  |  |  | 
18 | CC(C)(N)C(=O)N[C@H](COCc1ccccc1)c1nnnn1CCCCC#N | 5.51 | 7.46 |  |  |  | 
19 | COC(=O)CCCn1nnnc1[C@@H](COCc1ccccc1)NC(=O)C(C)(C)N | 5.62 | 7.26 |  |  |  | 

Row | SMILES | pKi [1] | pEC50 [2] | bioavailability [3] [%] | ED50 [4] [µmol/kg] | bioavailability [5] [%] | Activity (Canis familiaris) [ng/mL]
20 | CC(C)(N)C(=O)N[C@H](COCc1ccccc1)c1nnn(CCc2cc3ccccc3n2S(C)(=O)=O)n1 | 5.90 | 6.82 |  |  |  | 
21 | CN(c1ccccc1CCCn1nnc([C@@H](COCc2ccccc2)NC(=O)C(C)(C)N)n1)S(C)(=O)=O | 5.62 | 6.97 |  |  |  | 
22 | CC(C)(N)C(=O)N[C@H](COCc1ccccc1)c1nnn(CC#N)n1 | < 5.30 | 5.82 |  |  |  | 
23 | CC(C)(N)C(=O)N[C@H](COCc1ccccc1)c1nnnn1CC#N | 5.38 | 7.54 |  |  |  | 
24 | CC(C)(N)C(=O)N[C@H](COCc1ccccc1)c1nnnn1Cc1ccc(NS(C)(=O)=O)cc1 | < 5.30 | 6.59 |  |  |  | 
25 | CN(c1ccccc1CCCn1nnnc1[C@@H](COCc1ccccc1)NC(=O)C(C)(C)N)S(C)(=O)=O | 5.76 | 7.85 |  |  |  | 
26 | CC(C)(N)C(=O)N[C@H](COCc1ccccc1)c1nnnn1CCc1ccccc1NS(C)(=O)=O | 5.66 | 7.17 |  |  |  | 
27 | CC(C)(N)C(=O)N[C@H](COCc1ccccc1)c1nnnn1CCC#N | 5.53 | 7.52 | 76 | 0.0085 | 56 | 30
28 | CC(C)(N)C(=O)N[C@H](COCc1ccccc1)c1nnnn1Cc1ccccc1 | 5.72 | 7.00 |  |  |  | 
29 | CC(C)(N)C(=O)N[C@H](COCc1ccccc1)c1nnnn1CCc1cc2ccccc2n1S(C)(=O)=O | 6.01 | 8.40 |  | > 0.0174 |  | 
30 | COC(=O)CCn1nnnc1[C@@H](COCc1ccccc1)NC(=O)C(C)(C)N | 5.47 | 7.37 |  |  |  | 
31 | CC(C)(N)C(=O)N[C@H](COCc1ccccc1)c1nnn(CCCCC#N)n1 | < 5.30 | 5.73 |  |  |  | 
32 | CC(C)(N)C(=O)N[C@H](COCc1ccccc1)c1nnnn1CCC(=O)NCCCc1ccccc1 | 6.09 | 7.23 |  |  |  | 
33 | CC(C)(N)C(=O)N[C@H](COCc1ccccc1)c1nnnn1CCC(=O)NCc1ccccc1 | 5.97 | 7.29 |  |  |  | 
34 | CC(C)(N)C(=O)N[C@H](COCc1ccccc1)c1nnnn1CCc1nnn[nH]1 | 5.30 | 6.46 |  |  |  | 
35 | CC(C)(N)C(=O)N[C@H](COCc1ccccc1)c1nnn(Cc2ccc(NS(C)(=O)=O)cc2)n1 | < 5.30 | 6.01 |  |  |  | 
36 | CC(C)(N)C(=O)N[C@H](COCc1ccccc1)c1nnn(CCc2ccccc2NS(C)(=O)=O)n1 | 5.58 | 5.39 |  |  |  | 
37 | CC(C)(N)C(=O)N[C@H](COCc1ccccc1)c1nnnn1C/C=C/c1ccccc1 | 6.72 | 7.92 |  | 0.0264 |  | 
38 | CC(C)(N)C(=O)N[C@H](COCc1ccccc1)c1nnnn1CCCCCNC(=O)OCc1ccccc1 | 6.49 | 8.00 |  |  |  | 
